For four molecules, MIC and inhibition results are on record in ChEMBL document CHEMBL1777749, “4-Aminothiazolyl analogs of GE2270 A: design, synthesis and evaluation of imidazole analogs” (2011).

Each structure is given as a SMILES string. Values after ≈ are worked out from the molar mass of the structure shown.

Holding throughout (assay type): functional
One test deals with Enterococcus faecalis. In words: Antimicrobial activity against Enterococcus faecalis ATCC 29212 by CLSI method.
In the next test the test system is Enterococcus faecium. In words: Antimicrobial activity against Enterococcus faecium 7130724 by CLSI method.
The next test deals with Escherichia coli. In words: Inhibition of protein synthesis in Escherichia coli S30 extract at 2 uM by luciferase assay relative to control.
A further test has as its system Streptococcus pyogenes. In words: Antimicrobial activity against Streptococcus pyogenes ATCC BAA-595 by CLSI method.
For the next test, the system named is Staphylococcus aureus. In words: Antimicrobial activity against methicillin-resistant Staphylococcus aureus clinical isolate obtained from pharyngeal smear by CLSI method. Put shortly:
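MIC by dilution susceptibility testing per CLSI M07-A8, for bacteria that grow aerobically. Strain: MRSA clinical isolate AKH Vienna A4.018, from a pharyngeal smear. Tested compounds were >95% pure by LCUV, LCMS and ¹H NMR.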

With `CNC(=O)C[C@@H]1NC(=O)c2csc(n2)-c2ccc(-c3nc(C4=N[C@H](C(=O)N5CCC[C@H]5C(N)=O)CO4)cs3)nc2-c2csc(n2)-c2csc(n2)[C@H]([C@@H](O)c2ccccc2)NC(=O)CNC(=O)c2nc(sc2COC)[C@H](C(C)C)NC(=O)c2nc1sc2C`, the MIC against Enterococcus faecalis worked out at 0.5 µg/mL (≈ 0.387 µM); against Enterococcus faecium, 0.25 µg/mL (≈ 0.194 µM); in the test on Streptococcus pyogenes it was 1 µg/mL (≈ 0.775 µM); against Staphylococcus aureus, 0.25 µg/mL (≈ 0.194 µM). The same molecule came in with an inhibition at 2 µM with Escherichia coli of 61%.
Consider `CNC(=O)C[C@@H]1NC(=O)c2csc(n2)-c2ccc(-c3nc(-n4cnc(C(=O)O)c4)cs3)nc2-c2csc(n2)-c2csc(n2)[C@H]([C@@H](O)c2ccccc2)NC(=O)CNC(=O)c2nc(sc2COC)[C@H](C(C)C)NC(=O)c2nc1sc2C`, for which the MIC with Enterococcus faecalis is 4 µg/mL (≈ 3.36 µM); against Enterococcus faecium, above 32 µg/mL; against Streptococcus pyogenes, above 32 µg/mL; against Staphylococcus aureus, 4 µg/mL (≈ 3.36 µM). 2 µM produced 0% inhibition with Escherichia coli.
For `CNC(=O)C[C@@H]1NC(=O)c2csc(n2)-c2ccc(-c3nc(-n4cnc(C(=O)N5CCC[C@H]5C(=O)O)c4)cs3)nc2-c2csc(n2)-c2csc(n2)[C@H]([C@@H](O)c2ccccc2)NC(=O)CNC(=O)c2nc(sc2COC)[C@H](C(C)C)NC(=O)c2nc1sc2C`, the MIC against Enterococcus faecalis was 8 µg/mL (≈ 6.21 µM); with Enterococcus faecium, above 32 µg/mL; against Streptococcus pyogenes it was above 32 µg/mL; against Staphylococcus aureus it was 8 µg/mL (≈ 6.21 µM). Also, the inhibition at 2 µM in the test on Escherichia coli was 53%.
Turning to `CNC(=O)C[C@@H]1NC(=O)c2csc(n2)-c2ccc(-c3nc(-n4cnc(C(=O)NCC(=O)O)c4)cs3)nc2-c2csc(n2)-c2csc(n2)[C@H]([C@@H](O)c2ccccc2)NC(=O)CNC(=O)c2nc(sc2COC)[C@H](C(C)C)NC(=O)c2nc1sc2C`, the MIC against Enterococcus faecalis is 8 µg/mL (≈ 6.41 µM); against Enterococcus faecium, 32 µg/mL (≈ 25.6 µM); against Streptococcus pyogenes, above 32 µg/mL; in the test with Staphylococcus aureus, 4 µg/mL (≈ 3.2 µM). In the test on Escherichia coli, this molecule had an inhibition at 2 µM of 64%.
